Rows were chosen to be rich in hits. Some 2.4% of all compounds tested hit in one or more screens of this group.
DAGLB inh: DAGLB lipase inhibitors, primary screen, biochemical, fluorescence, HTS; AID 504411, 2011; Diacylglycerol lipase-beta (Homo sapiens), Q8NCG7; inhibition, % at 5.17 µM; actives 0.059% (n = 340,000); HEK293T DAGLB membrane lysate, EnzChek fluorogenic substrate; in the data active = inhibition above about 34%
MT1-MMP act inh: blockers of MT1-MMP proenzyme processing, primary screen, HT1080 RFP-PRO-GFP cells, GFP/RFP fluorescence; Matrix metalloproteinase-14 (Homo sapiens), P50281; GFP/RFP ratio fluorescence, overnight; percent of plate control window, DMSO zero; GFP/RFP ratio change, % at 20 µM; actives 0.061% (n = 360,000);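 active = GFP/RFP ratio change of at least 30% with cell ATP level not reduced by more than half and red fluorescence within 50% of control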
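Assay system – RFP-PRO-GFP reporter HT1080 cells · Compound dosing – single dose of 20 µM compound, 1% DMSO final · Incubation – overnight compound exposure at 37 °C · Measure – GFP/RFP fluorescence ratio · Benchmarks – DMSO wells and RFP-L50D-GFP cells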
NRP1-CendR mod: modulators of CendR peptide binding to NRP-1, primary screen, biochemical, fluorescence polarization, uHTS; FAM-RPARPAR peptide binding to NRP-1; inhibition, % at 25 µM; Neuropilin-1 (Homo sapiens), O14786; actives 0.85% (n = 360,000);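 active = inhibition or corrected inhibition above about 18%, plus a signal ratio from 0.5 to 1.5, limit read from the data, passing the limit was not always enough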
Target sequence (O14786 whole entry, looked up): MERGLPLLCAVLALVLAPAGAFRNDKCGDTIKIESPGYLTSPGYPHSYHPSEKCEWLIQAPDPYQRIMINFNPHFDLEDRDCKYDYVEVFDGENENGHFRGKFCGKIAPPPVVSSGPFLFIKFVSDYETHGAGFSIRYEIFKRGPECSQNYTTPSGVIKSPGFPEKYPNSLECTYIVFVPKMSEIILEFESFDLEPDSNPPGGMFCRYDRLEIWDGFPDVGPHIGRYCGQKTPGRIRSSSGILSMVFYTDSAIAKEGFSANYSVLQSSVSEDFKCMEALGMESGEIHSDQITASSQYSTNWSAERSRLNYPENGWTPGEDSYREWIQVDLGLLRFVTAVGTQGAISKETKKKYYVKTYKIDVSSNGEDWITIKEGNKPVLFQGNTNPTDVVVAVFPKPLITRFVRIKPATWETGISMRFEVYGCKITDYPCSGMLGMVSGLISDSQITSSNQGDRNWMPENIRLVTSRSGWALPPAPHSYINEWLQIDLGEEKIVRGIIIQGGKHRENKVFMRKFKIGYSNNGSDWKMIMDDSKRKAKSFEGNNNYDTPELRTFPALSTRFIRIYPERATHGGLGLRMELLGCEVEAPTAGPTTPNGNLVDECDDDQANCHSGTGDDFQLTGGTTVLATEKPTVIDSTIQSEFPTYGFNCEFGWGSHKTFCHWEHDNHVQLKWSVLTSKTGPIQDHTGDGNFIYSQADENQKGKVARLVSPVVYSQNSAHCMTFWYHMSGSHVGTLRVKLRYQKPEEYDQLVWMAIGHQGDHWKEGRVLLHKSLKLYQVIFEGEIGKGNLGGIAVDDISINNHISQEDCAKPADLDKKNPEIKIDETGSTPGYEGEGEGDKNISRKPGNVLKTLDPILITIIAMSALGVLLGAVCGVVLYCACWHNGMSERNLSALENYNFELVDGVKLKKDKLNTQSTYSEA
MIN6 prolif: inducers of MIN6 beta-cell proliferation, primary screen, ATP luminescence, uHTS; MIN6 cells proliferation, ATPlite luminescence, 48 h; cells starved in 0.2% serum; 100% = growth in 10% serum; proliferation, % at 10 µM; actives 0.29% (n = 330,000); AID 2380, 2010;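 active = compounds whose signal lies at least 3.5 SD above the mean of all wells on their plate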
Myeloid diff MLP: induction of myeloid progenitor differentiation, primary screen, cell-based, flow cytometry, MLPCN library | ER-HoxA9 myeloid progenitors, lysozyme-GFP differentiation | AID 624256, 2012 | calls only at 10 µM | actives 1% (n = 360,000);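 active = normalized GFP-positive differentiation at or above the plate's own cutoff, the solvent-only control mean plus 3 SD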;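 note: cells exposed to compound for four days before flow analysis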
SENP1 FRET inh: human SENP1 catalytic domain inhibitors, primary screen, biochemical, FRET, uHTS; Sentrin-specific protease 1 (Homo sapiens), Q9P0U3; recombinant SENP1 catalytic domain, CyPet-SUMO1-YPet FRET cleavage; inhibition, % at 10 µM; actives 0.21% (n = 360,000);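 active = inhibition at least 30% at 10 µM, raw YFP signal under a set limit, fluorescence ratio 0.5 to 1.5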
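Material: hSENP1 catalytic domain, recombinant; medium: Tris pH 8 with BME, BSA, NP40 and catalase; compound: single concentration of 10 µM compound, 0.5% DMSO final; technique: FRET read of cyan and yellow fluorescence; timing: 50 min enzyme reaction, room temperature, light-protected; reagent: SFCypet-SUMO1-SFYpet substrate at 25 nM; control set: no-enzyme low, enzyme-DMSO high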
Numbers stand for hits.

For CCCNC(=O)N1[C@H]2CC[C@@H]1C(C(=O)OC)=C(c1ccc(F)cc1F)C2 the results were DAGLB inh inactive, MT1-MMP act inh inactive, NRP1-CendR mod 32, MIN6 prolif inactive, Myeloid diff MLP inactive and SENP1 FRET inh inactive.
O=C1NC(=O)C(=Cc2ccc(N3CCOCC3)o2)C(=O)N1 was read as DAGLB inh inactive, MT1-MMP act inh inactive, NRP1-CendR mod inactive, MIN6 prolif inactive, Myeloid diff MLP inactive and SENP1 FRET inh inactive.
For CCN1/C(=C\C=C\C2=[N+](CC)c3ccccc3C2(C)C)C(C)(C)c2ccccc21 the results were DAGLB inh inactive, MT1-MMP act inh inactive, NRP1-CendR mod inactive, MIN6 prolif inactive and SENP1 FRET inh 64.
COC1=C(C)C(=O)C2=C(C1=O)C(CO)N1C(C#N)C3CC4C(C1C2N1CCOC41)N3C (stereo unspecified) was read as DAGLB inh inactive, MT1-MMP act inh inactive, NRP1-CendR mod inactive and SENP1 FRET inh inactive.
For COc1cc(CN=C(C)c2c(O)n(C3CCCCC3)c(=O)[nH]c2=O)cc(OC)c1 the results were DAGLB inh inactive, MT1-MMP act inh inactive, NRP1-CendR mod inactive, MIN6 prolif inactive, Myeloid diff MLP inactive and SENP1 FRET inh inactive.
Cc1ncc(CN2CCCC(C(=O)c3ccc(C(C)(C)C)cc3)C2)s1 (stereo unspecified) was read as DAGLB inh inactive, MT1-MMP act inh inactive, NRP1-CendR mod inactive, MIN6 prolif inactive, Myeloid diff MLP inactive and SENP1 FRET inh inactive.
`OC(c1ccccc1)(c1ccccc1)C1CCNCC1` gave DAGLB inh inactive, MT1-MMP act inh inactive, NRP1-CendR mod inactive, MIN6 prolif inactive, Myeloid diff MLP inactive and SENP1 FRET inh inactive.
`CCC1CN1P(=O)(Oc1ccc(Cl)cc1)N1CC1CC` (stereo unspecified) gave DAGLB inh inactive, MT1-MMP act inh inactive, NRP1-CendR mod 34, Myeloid diff MLP inactive and SENP1 FRET inh inactive.
`COC(=O)C1=C(c2ccc(F)cc2OCc2ccccc2)C[C@@H]2CC[C@H]1N2C(=O)N1CCCC1` gave DAGLB inh inactive, MT1-MMP act inh inactive, NRP1-CendR mod 27, MIN6 prolif inactive, Myeloid diff MLP inactive and SENP1 FRET inh inactive.
Screening COC(=O)C1=C(c2cccc(C#N)c2)C[C@@H]2CC[C@H]1N2C(=O)NCCO returned DAGLB inh inactive, MT1-MMP act inh inactive, NRP1-CendR mod 29, MIN6 prolif inactive, Myeloid diff MLP inactive and SENP1 FRET inh inactive.
`COC(=O)c1ccc(NC(=O)NC(=O)Oc2ccccc2)cc1` gave DAGLB inh inactive, MT1-MMP act inh inactive, NRP1-CendR mod inactive, MIN6 prolif inactive, Myeloid diff MLP inactive and SENP1 FRET inh inactive.
For CC1(C)CC(CCNCc2ccc3c(c2)OCO3)(Cc2ccccc2)CCO1 (stereo unspecified) the results were DAGLB inh inactive, MT1-MMP act inh inactive, NRP1-CendR mod inactive, MIN6 prolif inactive, Myeloid diff MLP inactive and SENP1 FRET inh inactive.
For COc1ccc(OC)c(NC2=NCCCS2)c1 the results were DAGLB inh inactive, MT1-MMP act inh inactive, NRP1-CendR mod inactive, MIN6 prolif inactive, Myeloid diff MLP active and SENP1 FRET inh inactive.
CCN(CC)c1ccc(C=C2C(=O)N(C)C(=S)N(C)C2=O)o1 was read as DAGLB inh inactive, MT1-MMP act inh inactive, NRP1-CendR mod inactive, MIN6 prolif inactive, Myeloid diff MLP inactive and SENP1 FRET inh 87.
COP(=O)(OC)C(NC(=O)/C=C/c1ccccc1)C(Cl)(Cl)Cl (stereo unspecified) was read as DAGLB inh inactive, MT1-MMP act inh inactive, NRP1-CendR mod inactive, MIN6 prolif inactive, Myeloid diff MLP inactive and SENP1 FRET inh inactive.
`Cc1ccccc1NC(=NCCCN1CC1)Nc1ccccc1C` gave DAGLB inh inactive, MT1-MMP act inh inactive, NRP1-CendR mod 40, Myeloid diff MLP inactive and SENP1 FRET inh inactive.
Screening COc1ccc(CCn2c(O)c(C=NCCCN(C)C)c(=O)[nH]c2=O)cc1OC returned DAGLB inh inactive, MT1-MMP act inh inactive, NRP1-CendR mod inactive, MIN6 prolif inactive, Myeloid diff MLP inactive and SENP1 FRET inh inactive.
`CCCCCCC(=O)N/N=C/c1c(O)n(C2CC2)c(=S)[nH]c1=O` gave DAGLB inh inactive, MT1-MMP act inh inactive, NRP1-CendR mod inactive, MIN6 prolif inactive, Myeloid diff MLP inactive and SENP1 FRET inh inactive.
`COc1ccc(C(=O)N/N=C/C23CC[C@@H](O)CC2(O)CC[C@@H]2[C@@H]3CCC3(C)C(C4=CC(=O)OC4)CCC23O)cc1` (stereo partly specified) gave DAGLB inh inactive, MT1-MMP act inh inactive, NRP1-CendR mod inactive, MIN6 prolif inactive, Myeloid diff MLP active and SENP1 FRET inh inactive.
Screening COc1ccc2c3c([nH]c2c1)C(C)=NCC3 returned DAGLB inh inactive, MT1-MMP act inh inactive, NRP1-CendR mod inactive, MIN6 prolif inactive, Myeloid diff MLP active and SENP1 FRET inh inactive.
O=c1[nH]c(=O)n(-c2ccccc2)c(O)c1/C=C/C=Nc1ccccc1 was read as DAGLB inh inactive, MT1-MMP act inh inactive, NRP1-CendR mod inactive, MIN6 prolif inactive, Myeloid diff MLP inactive and SENP1 FRET inh inactive.
`Cc1cc(=O)oc2cc3c(cc12)CCCN3` gave DAGLB inh inactive, MT1-MMP act inh inactive, NRP1-CendR mod inactive, MIN6 prolif inactive, Myeloid diff MLP inactive and SENP1 FRET inh inactive.
Clc1cccc(Cl)c1C1N2CCCN12 (stereo unspecified) was read as DAGLB inh inactive, MT1-MMP act inh inactive, NRP1-CendR mod inactive, MIN6 prolif inactive, Myeloid diff MLP inactive and SENP1 FRET inh inactive.
Screening C#C[C@]1(O)[C@H](O)CC2C3CC[C@H]4C[C@@H](O)CC[C@]4(C)C3CC[C@@]21C (stereo partly specified) returned MT1-MMP act inh inactive, NRP1-CendR mod inactive, MIN6 prolif inactive, Myeloid diff MLP active and SENP1 FRET inh inactive.
`c1ccc(CNC2=NCCS2)cc1` gave DAGLB inh inactive, MT1-MMP act inh inactive, NRP1-CendR mod 21, MIN6 prolif inactive, Myeloid diff MLP inactive and SENP1 FRET inh inactive.
Cc1ccc2c(c1N)C(=O)c1ccccc1C2=O was read as DAGLB inh inactive, MT1-MMP act inh inactive, NRP1-CendR mod inactive, MIN6 prolif inactive, Myeloid diff MLP inactive and SENP1 FRET inh 53.
COc1ccc(-n2c(/C=C/c3ccc(O)c(OC)c3)nc3ccccc3c2=O)cc1 was read as DAGLB inh inactive, MT1-MMP act inh inactive, NRP1-CendR mod inactive, MIN6 prolif inactive, Myeloid diff MLP active and SENP1 FRET inh inactive.

Source: PubChem (several laboratories)
